Test results published in ChEMBL document CHEMBL4028904, “Discovery of a Novel Series of Tankyrase Inhibitors by a Hybridization Approach” (J Med Chem, 2017).
Values after ≈ are worked out from the molar mass of the structure shown.

How the values were obtained:
[1] = Terminal half life in Beagle dog at 7 mg/kg, po measured up to 24 hrs postdose; type: ADME, organism-based, Canis lupus familiaris; conditions: in vivo, read-out: beta t1/2 (converted)
P388 [2] = assay: Antitumor activity against mouse P388 cells allografted in immunocompetent BDF1 mouse assessed as tumor growth inhibition at 15 mg/kg, po administered qd for 10 days measured on day 12 post last dose; type: functional; conditions: read-out: TGI
In short: (§1)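 Immunocompetent BDF1 (DBA2 × C57Bl6j) mice were implanted with p388 cells and randomized after 2 days into vehicle (1% starch, n = 6) and two treatment groups (n = 5 each). Dosing was oral, once daily, for 10 days. Tumor size was measured by caliper at the end. Values are tumor size reduction relative to vehicle control.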

[3] = Drug excretion in Sprague-Dawley rat feces at 7 mg/kg, iv or 14 mg/kg, po measured up to 24 hrs by LC-MS/MS; type: ADME, organism-based; conditions: in vivo
[4] = Inhibition of CYP1A in human liver microsomes using ethoxyresorufin as substrate after 30 mins by LC-MS/MS analysis; type: ADME
P388 [5] = assay: Antitumor activity against mouse P388 cells allografted in immunocompetent BDF1 mouse assessed as tumor growth inhibition at 30 mg/kg, po administered qd for 10 days measured on day 12 post last dose; type: functional; conditions: read-out: TGI; in short: as §1
Mus musculus [6] = assay: Toxicity in immunodeficient nude Balb/c mouse xenografted with human COLO320DM cells assessed as body weight change at 15 to 60 mg/kg, po administered qd for 10 days measured on days 12, 17 and 21 post last dose; conditions: in vivo, 240 h
[7] = biological target: Protein mono-ADP-ribosyltransferase PARP3 (Homo sapiens, UniProt Q9Y6F1); assay: Inhibition of human PARP3 using NAD+ as substrate by fluorescence assay
COLO 320DM [8] = assay: Antitumor activity against human COLO320DM cells xenografted in nude Balb/c mouse assessed as tumor growth inhibition at 15 mg/kg, po administered qd for 10 days measured on days 12, 17 and 21 post last dose; type: functional; conditions: 240 h, read-out: TGI
In short: (§2)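 Tumor-bearing mice were randomized 2 days after inoculation into four groups: vehicle (1% starch, n = 4) and 15, 30 or 60 mg/kg (n = 5 each). Dosing was oral, once daily, for 10 days. Tumor size was measured by caliper on days 12, 17 and 21. Values are tumor volume reduction relative to vehicle-treated controls.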

[9] = biological target: Protein mono-ADP-ribosyltransferase PARP14 (Homo sapiens, UniProt Q460N5); assay: Inhibition of human PARP14 using NAD+ as substrate by fluorescence assay
Liver = assay: Intrinsic clearance in human liver microsomes at 3 uM incubated up to 45 mins in presence of NADPH by LC-MS/MS analysis; type: ADME, microsome; conditions: 0.75 h
[10] = Cmax in Beagle dog at 7 mg/kg, po measured up to 24 hrs postdose; type: ADME, organism-based, Canis lupus familiaris; design: dose 7 mg/kg, route oral; conditions: in vivo
[11] = biological target: Dual specificity protein kinase CLK2 (Homo sapiens) (UniProt P49760); assay: Inhibition of CLK2 (unknown origin) at 10 uM after 60 mins in presence of [gamma-33P]-ATP by microplate scintillation counting
In short: (§3)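 A panel of 320 wild-type protein kinases was screened with the compound at 10 μM. Activity is reported as percent inhibition.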

Mus musculus [12] = assay: Toxicity in immunodeficient nude Balb/c mouse xenografted with human COLO320DM cells assessed as animal discomfort at 15 to 60 mg/kg, po administered qd for 10 days measured on days 12, 17 and 21 post last dose; conditions: in vivo, 240 h
COLO 320DM [13] = assay: Antitumor activity against human COLO320DM cells xenografted in nude Balb/c mouse assessed as tumor growth inhibition at 60 mg/kg, po administered qd for 10 days measured on days 12, 17 and 21 post last dose; type: functional; conditions: 240 h, read-out: TGI; in short: as §2
Cytochrome P450 2D6 = Cytochrome P450 2D6 (Homo sapiens, UniProt P10635); assay: Inhibition of CYP2D6 in human liver microsomes using dextromethorphan as substrate after 30 mins by LC-MS/MS analysis; type: ADME
[14] = Intrinsic clearance in human hepatocytes assessed per million cells at 3 uM measured up to 120 mins by LC-MS/MS analysis; type: ADME, cell-based, Hepatocyte; conditions: read-out: CLH
COLO 320DM [15] = assay: Antitumor activity against human COLO320DM cells xenografted in nude Balb/c mouse assessed as tumor growth inhibition at 30 mg/kg, po administered qd for 10 days measured on days 12, 17 and 21 post last dose; type: functional; conditions: 240 h, read-out: TGI; in short: as §2
[16] = Kinetic solubility of the compound in PBS buffer at pH 7.4 at 25 degC after 2 hrs; type: physicochemical; conditions: read-out: Kinetic_solubility
[17] = Cmax in ICR mouse at 5 mg/kg, po measured up to 24 hrs postdose; type: ADME, organism-based; design: dose 5 mg/kg, route oral; conditions: in vivo
[18] = AUC (0 to t) in ICR mouse at 5 mg/kg, po measured up to 24 hrs postdose; type: ADME, organism-based; design: time < 24 hr, dose 5 mg/kg, route oral; conditions: in vivo
[19] = biological target: Serine/threonine-protein kinase 16 (Homo sapiens) (UniProt O75716); assay: Inhibition of TSF1 (unknown origin) at 10 uM after 60 mins in presence of [gamma-33P]-ATP by microplate scintillation counting; in short: as §3
Mus musculus [20] = assay: Toxicity in immunocompetent BDF1 mouse allografted with mouse P388 cells assessed as animal discomfort at 15 to 30 mg/kg, po administered qd for 10 days measured on day 12 post last dose; type: organism-based; conditions: in vivo, 240 h
[21] = biological target: Poly [ADP-ribose] polymerase 1 (Homo sapiens, UniProt P09874); assay: Inhibition of recombinant human PARP1 expressed in Escherichia coli using NAD+ as substrate after 10 mins by fluorescence assay
Mus musculus [22] = assay: Toxicity in immunocompetent BDF1 mouse allografted with mouse P388 cells assessed as body weight change at 15 to 30 mg/kg, po administered qd for 10 days measured on day 12 post last dose; type: organism-based; conditions: in vivo, 240 h
[23] = biological target: Protein mono-ADP-ribosyltransferase PARP10 (Homo sapiens, UniProt Q53GL7); assay: Inhibition of human PARP10 using NAD+ as substrate by fluorescence assay
[24] = biological target: Protein mono-ADP-ribosyltransferase PARP12 (Homo sapiens, UniProt Q9H0J9); assay: Inhibition of human PARP12 using NAD+ as substrate by fluorescence assay
[25] = biological target: Protein mono-ADP-ribosyltransferase PARP16 (Homo sapiens, UniProt Q8N5Y8); assay: Inhibition of human PARP16 using NAD+ as substrate by fluorescence assay
[26] = biological target: Protein mono-ADP-ribosyltransferase PARP15 (Homo sapiens, UniProt Q460N3); assay: Inhibition of human PARP15 using NAD+ as substrate by fluorescence assay
[27] = AUC (0 to t) in Sprague-Dawley rat at 14 mg/kg, po measured up to 24 hrs postdose; type: ADME, organism-based; design: time < 24 hr, dose 14 mg/kg, route oral; conditions: in vivo
[28] = Oral bioavailability in Sprague-Dawley rat at 14 mg/kg measured up to 24 hrs postdose; type: ADME, organism-based; conditions: in vivo
[29] = Apparent permeability across apical to basolateral side in MDCK cells expressing human MDR1 at 10 uM after 2 hrs by LC/MS/MS analysis; type: ADME, cell-based, Canis lupus familiaris; conditions: dog
[30] = biological target: Poly [ADP-ribose] polymerase 2 (Homo sapiens, UniProt Q9UGN5); assay: Inhibition of human GST-tagged PARP2 (2 to 583 residues) expressed in baculovirus infected Sf9 cell expression system using NAD+ as substrate after 4 hrs by fluorescence assay
Cytochrome P450 2C19 = Cytochrome P450 2C19 (Homo sapiens, UniProt P33261); assay: Inhibition of CYP2C19 in human liver microsomes using mephenytoin as substrate after 30 mins by LC-MS/MS analysis; type: ADME
[31] = AUC (0 to t) in Beagle dog at 7 mg/kg, po measured up to 24 hrs postdose; type: ADME, organism-based, Canis lupus familiaris; design: time < 24 hr, dose 7 mg/kg, route oral; conditions: in vivo
Mus musculus [32] = assay: Clearance in ICR mouse at 5 mg/kg, po measured up to 24 hrs; type: ADME, organism-based; conditions: in vivo
Canis familiaris = assay: Clearance in Beagle dog at 7 mg/kg, po measured up to 24 hrs postdose; type: ADME, organism-based, Canis lupus familiaris; conditions: in vivo
[33] = Apparent permeability across basolateral to apical side in MDCK cells expressing human MDR1 at 10 uM after 2 hrs by LC/MS/MS analysis; type: ADME, cell-based, Canis lupus familiaris; conditions: dog
Cytochrome P450 2C9 = Cytochrome P450 2C9 (Homo sapiens, UniProt P11712); assay: Inhibition of CYP2C9 in human liver microsomes using tolbutamide as substrate after 30 mins by LC-MS/MS analysis; type: ADME
[34] = biological target: Protein mono-ADP-ribosyltransferase PARP4 (Homo sapiens, UniProt Q9UKK3); assay: Inhibition of human PARP4 using NAD+ as substrate by fluorescence assay
[35] = biological target: Maternal embryonic leucine zipper kinase (Homo sapiens) (UniProt Q14680); assay: Inhibition of MELK (unknown origin) at 10 uM after 60 mins in presence of [gamma-33P]-ATP by microplate scintillation counting; in short: as §3
[36] = Drug excretion in Sprague-Dawley rat urine at 7 mg/kg, iv or 14 mg/kg, po measured up to 24 hrs by LC-MS/MS; type: ADME, organism-based; conditions: in vivo
[37] = Oral bioavailability in Beagle dog at 7 mg/kg measured up to 24 hrs postdose; type: ADME, organism-based, Canis lupus familiaris; conditions: in vivo
[38] = Terminal half life in ICR mouse at 5 mg/kg, po measured up to 24 hrs postdose; type: ADME, organism-based; conditions: in vivo, read-out: beta t1/2 (converted)
Cytochrome P450 3A4 = Cytochrome P450 3A4 (Homo sapiens, UniProt P08684); assay: Inhibition of CYP3A4 in human liver microsomes using midazolam as substrate after 30 mins by LC-MS/MS analysis; type: ADME
[39] = biological target: cGMP-dependent protein kinase 1 (Homo sapiens) (UniProt Q13976); assay: Inhibition of PRKG1 (unknown origin) at 10 uM after 60 mins in presence of [gamma-33P]-ATP by microplate scintillation counting; in short: as §3
[40] = Cmax in Sprague-Dawley rat at 14 mg/kg, po measured up to 24 hrs postdose; type: ADME, organism-based; design: dose 14 mg/kg, route oral; conditions: in vivo
[41] = Oral bioavailability in ICR mouse at 5 mg/kg measured up to 24 hrs postdose; type: ADME, organism-based; conditions: in vivo

Protein mono-ADP-ribosyltransferase PARP15, sequence (Q460N3 whole entry): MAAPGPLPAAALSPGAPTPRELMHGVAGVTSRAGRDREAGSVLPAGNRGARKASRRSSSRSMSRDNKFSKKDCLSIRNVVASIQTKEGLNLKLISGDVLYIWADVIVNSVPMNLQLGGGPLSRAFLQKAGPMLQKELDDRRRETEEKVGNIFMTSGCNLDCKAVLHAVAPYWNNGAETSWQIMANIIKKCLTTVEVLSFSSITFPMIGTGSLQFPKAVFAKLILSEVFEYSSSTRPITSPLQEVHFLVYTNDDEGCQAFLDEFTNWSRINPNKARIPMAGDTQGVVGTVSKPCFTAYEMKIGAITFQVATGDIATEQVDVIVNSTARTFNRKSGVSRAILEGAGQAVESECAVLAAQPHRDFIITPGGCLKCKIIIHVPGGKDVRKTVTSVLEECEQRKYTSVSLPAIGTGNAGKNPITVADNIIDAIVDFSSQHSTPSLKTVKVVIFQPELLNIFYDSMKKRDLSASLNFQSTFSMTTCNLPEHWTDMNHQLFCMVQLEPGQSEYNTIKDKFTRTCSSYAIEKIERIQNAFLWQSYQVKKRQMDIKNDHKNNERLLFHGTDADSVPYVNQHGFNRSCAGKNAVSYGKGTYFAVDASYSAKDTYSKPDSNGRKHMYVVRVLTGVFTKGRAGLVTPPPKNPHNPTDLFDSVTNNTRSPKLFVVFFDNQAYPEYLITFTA
Poly [ADP-ribose] polymerase 2, sequence (Q9UGN5 whole entry, the tested form may be a part): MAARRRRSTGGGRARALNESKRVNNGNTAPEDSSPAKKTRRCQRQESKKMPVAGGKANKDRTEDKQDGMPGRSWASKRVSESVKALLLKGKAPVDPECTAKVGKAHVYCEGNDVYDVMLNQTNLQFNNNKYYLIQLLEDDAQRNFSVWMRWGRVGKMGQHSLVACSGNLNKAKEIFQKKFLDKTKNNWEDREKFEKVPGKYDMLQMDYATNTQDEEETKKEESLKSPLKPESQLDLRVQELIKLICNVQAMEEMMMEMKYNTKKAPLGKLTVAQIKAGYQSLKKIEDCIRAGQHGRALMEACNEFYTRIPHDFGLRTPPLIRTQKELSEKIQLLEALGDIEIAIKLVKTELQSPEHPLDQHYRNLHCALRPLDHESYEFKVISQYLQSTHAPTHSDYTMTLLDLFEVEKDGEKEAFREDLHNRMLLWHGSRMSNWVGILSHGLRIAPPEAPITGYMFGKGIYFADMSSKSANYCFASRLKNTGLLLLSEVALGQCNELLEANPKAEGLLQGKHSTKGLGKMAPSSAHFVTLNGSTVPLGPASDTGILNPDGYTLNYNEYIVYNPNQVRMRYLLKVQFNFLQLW
Protein mono-ADP-ribosyltransferase PARP12, sequence (Q9H0J9 whole entry): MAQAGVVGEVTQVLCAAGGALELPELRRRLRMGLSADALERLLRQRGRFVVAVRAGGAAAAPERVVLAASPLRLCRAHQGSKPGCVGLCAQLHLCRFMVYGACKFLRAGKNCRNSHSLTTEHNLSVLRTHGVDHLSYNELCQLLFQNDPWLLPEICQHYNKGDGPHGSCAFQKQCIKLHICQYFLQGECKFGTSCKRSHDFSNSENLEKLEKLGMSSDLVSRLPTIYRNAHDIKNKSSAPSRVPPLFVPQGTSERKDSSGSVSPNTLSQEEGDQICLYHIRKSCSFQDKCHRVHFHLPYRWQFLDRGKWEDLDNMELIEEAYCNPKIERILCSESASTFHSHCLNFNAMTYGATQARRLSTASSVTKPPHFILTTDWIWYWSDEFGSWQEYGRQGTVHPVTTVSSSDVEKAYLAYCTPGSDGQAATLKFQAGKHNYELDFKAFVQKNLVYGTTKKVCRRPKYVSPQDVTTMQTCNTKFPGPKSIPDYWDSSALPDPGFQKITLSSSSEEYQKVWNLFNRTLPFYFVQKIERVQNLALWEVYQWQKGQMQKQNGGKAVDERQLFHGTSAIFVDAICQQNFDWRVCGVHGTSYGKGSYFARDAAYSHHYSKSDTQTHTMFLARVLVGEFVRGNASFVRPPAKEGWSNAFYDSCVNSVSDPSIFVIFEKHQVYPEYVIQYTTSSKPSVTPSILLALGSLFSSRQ
Protein mono-ADP-ribosyltransferase PARP16, sequence (Q8N5Y8 whole entry): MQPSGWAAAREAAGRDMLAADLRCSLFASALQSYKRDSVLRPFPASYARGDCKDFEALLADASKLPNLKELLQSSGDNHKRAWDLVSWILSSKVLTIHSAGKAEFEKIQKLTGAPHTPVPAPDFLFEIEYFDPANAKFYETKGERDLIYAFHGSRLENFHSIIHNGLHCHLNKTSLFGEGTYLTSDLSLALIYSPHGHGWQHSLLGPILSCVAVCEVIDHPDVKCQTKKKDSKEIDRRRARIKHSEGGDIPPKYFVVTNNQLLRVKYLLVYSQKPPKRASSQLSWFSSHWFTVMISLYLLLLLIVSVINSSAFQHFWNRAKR
Dual specificity protein kinase CLK2 (Homo sapiens), sequence (P49760 whole entry, looked up): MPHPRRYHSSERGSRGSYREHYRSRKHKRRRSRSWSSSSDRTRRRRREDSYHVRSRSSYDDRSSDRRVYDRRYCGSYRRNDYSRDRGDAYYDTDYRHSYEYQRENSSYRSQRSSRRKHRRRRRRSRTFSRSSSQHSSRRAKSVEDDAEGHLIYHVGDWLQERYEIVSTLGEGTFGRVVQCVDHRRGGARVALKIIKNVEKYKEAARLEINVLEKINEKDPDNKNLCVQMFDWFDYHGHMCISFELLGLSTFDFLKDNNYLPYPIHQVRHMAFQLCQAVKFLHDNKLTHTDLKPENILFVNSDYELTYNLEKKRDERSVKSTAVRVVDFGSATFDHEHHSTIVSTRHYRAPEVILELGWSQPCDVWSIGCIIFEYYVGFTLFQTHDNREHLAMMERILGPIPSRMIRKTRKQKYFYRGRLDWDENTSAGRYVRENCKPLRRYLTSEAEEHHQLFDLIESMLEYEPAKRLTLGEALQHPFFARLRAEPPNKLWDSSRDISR
Serine/threonine-protein kinase 16 (Homo sapiens), sequence (O75716 whole entry): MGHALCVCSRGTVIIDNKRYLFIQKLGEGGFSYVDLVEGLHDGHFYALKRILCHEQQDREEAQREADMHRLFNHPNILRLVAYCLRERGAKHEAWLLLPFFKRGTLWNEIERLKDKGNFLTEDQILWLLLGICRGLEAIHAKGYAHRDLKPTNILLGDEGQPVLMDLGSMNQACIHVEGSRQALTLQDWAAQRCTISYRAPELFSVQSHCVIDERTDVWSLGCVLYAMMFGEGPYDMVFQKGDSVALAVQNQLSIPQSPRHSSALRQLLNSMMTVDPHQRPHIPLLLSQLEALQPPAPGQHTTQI
Protein mono-ADP-ribosyltransferase PARP10, sequence (Q53GL7 whole entry): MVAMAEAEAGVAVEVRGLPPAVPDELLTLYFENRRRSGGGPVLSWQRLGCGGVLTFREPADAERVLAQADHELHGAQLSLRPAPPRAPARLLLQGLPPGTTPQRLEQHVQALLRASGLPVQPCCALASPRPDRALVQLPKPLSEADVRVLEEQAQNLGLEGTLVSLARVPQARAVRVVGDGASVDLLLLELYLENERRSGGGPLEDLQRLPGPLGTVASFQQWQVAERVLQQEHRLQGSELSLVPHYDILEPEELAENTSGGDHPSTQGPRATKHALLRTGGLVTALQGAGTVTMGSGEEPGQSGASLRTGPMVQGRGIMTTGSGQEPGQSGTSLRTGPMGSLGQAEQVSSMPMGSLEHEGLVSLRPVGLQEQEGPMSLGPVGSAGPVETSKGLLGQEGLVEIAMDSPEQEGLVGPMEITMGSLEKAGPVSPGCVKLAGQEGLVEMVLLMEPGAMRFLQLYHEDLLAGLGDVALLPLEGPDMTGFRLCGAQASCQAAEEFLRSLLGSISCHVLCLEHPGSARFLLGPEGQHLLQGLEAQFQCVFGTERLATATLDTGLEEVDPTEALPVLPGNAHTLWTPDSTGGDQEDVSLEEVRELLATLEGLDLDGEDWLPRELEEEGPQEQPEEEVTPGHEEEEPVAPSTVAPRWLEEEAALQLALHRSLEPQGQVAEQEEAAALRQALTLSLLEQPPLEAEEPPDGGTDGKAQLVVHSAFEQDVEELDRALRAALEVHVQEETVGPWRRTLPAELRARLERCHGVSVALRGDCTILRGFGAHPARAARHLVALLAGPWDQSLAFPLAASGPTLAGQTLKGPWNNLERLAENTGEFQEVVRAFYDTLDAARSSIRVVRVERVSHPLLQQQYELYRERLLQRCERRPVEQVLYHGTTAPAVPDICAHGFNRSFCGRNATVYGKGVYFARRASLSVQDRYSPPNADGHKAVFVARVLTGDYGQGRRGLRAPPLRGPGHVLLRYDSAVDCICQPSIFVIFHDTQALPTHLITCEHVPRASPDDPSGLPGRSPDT
Protein mono-ADP-ribosyltransferase PARP3, sequence (Q9Y6F1 whole entry): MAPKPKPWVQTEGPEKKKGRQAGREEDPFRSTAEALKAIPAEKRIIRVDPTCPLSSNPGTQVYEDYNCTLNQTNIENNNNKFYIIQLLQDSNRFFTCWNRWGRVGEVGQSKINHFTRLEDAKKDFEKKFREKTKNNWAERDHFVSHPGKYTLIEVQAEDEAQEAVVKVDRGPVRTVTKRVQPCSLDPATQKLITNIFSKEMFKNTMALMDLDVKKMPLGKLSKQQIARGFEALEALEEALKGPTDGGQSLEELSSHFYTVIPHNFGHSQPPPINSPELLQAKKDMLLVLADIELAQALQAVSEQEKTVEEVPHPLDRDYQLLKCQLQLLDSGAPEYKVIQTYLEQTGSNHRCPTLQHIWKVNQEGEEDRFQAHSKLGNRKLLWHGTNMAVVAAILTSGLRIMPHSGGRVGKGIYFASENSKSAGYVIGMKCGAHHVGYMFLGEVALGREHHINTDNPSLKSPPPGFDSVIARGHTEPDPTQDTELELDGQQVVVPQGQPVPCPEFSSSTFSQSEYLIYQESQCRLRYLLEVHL

N#Cc1ccc2c(c1)[nH]c(=O)n2[C@H]1C[C@H](c2nnc(-c3ccncn3)n2-c2ccccc2Cl)C1
half-life [1]: 4.7 h
inhibition in vivo at 15 mg/kg (P388 [2]): 32%
Drug excretion [3]: Metabolite_Notdetected
IC50 [4]: > 25 µM
inhibition in vivo at 30 mg/kg (P388 [5]): 57%
Activity (Mus musculus [6]): Non-Toxic
IC50 [7]: > 100 µM
inhibition in vivo at 15 mg/kg (COLO 320DM [8]): 53%
IC50 [9]: > 10 µM
CLH (Liver): 14.8 µL/min/mg
Cmax [10]: 5850 ng/mL
inhibition [11]: 73%
Activity (Mus musculus [12]): Non-Toxic
inhibition in vivo at 60 mg/kg (COLO 320DM [13]): 63%
IC50 (Cytochrome P450 2D6): > 25 µM
hepatocyte CLint at 3 µM [14]: 6.44 µL/min/1e6 cells
inhibition in vivo at 30 mg/kg (COLO 320DM [15]): 63%
solubility kinetic at 2 h [16]: 31.2 µM (≈ 14.6 µg/mL)
Cmax [17]: 124 ng/mL
AUC(0-t) at 24 h [18]: 145 ng·h/mL
inhibition [19]: 52%
Activity (Mus musculus [20]): Non-Toxic
IC50 [21]: > 100 µM
Activity (Mus musculus [22]): Non-Toxic
IC50 [23]: > 10 µM
IC50 [24]: > 10 µM
IC50 [25]: > 10 µM
IC50 [26]: > 10 µM
AUC(0-t) at 24 h [27]: 2760 ng·h/mL
bioavailability [28]: 35%
Papp [29]: 5.3 ×10⁻⁷ cm/s
IC50 [30]: > 100 µM
IC50 (Cytochrome P450 2C19): > 25 µM
AUC(0-t) at 24 h [31]: 27100 ng·h/mL
clearance (Mus musculus [32]): 567 mL/min/kg
clearance (Canis familiaris): 2.33 mL/min/kg
Papp [33]: 28.2 ×10⁻⁷ cm/s
IC50 (Cytochrome P450 2C9): 11.9 µM
IC50 [34]: > 100 µM
inhibition [35]: 70%
Drug excretion [36]: Metabolite_Notdetected
bioavailability [37]: 91%
half-life [38]: 1.5 h
IC50 (Cytochrome P450 3A4): 1.3 µM
inhibition [39]: 66%
Cmax [40]: 843 ng/mL
bioavailability [41]: 47%
